The text below walks through data of ChEMBL document CHEMBL4411315, “Discovery of Novel Dual Histone Deacetylase and Mammalian Target of Rapamycin Target Inhibitors as a Promising Strategy for Cancer Therapy” (J Med Chem, 2019).

Each structure is given as a SMILES string. pIC50: −log10 of the molar value. Calls of active or inactive are those of the source. No cut-off for these calls is given here.

The subject of data set [1] is MV4-11. Briefly: Cell cycle arrest in human MV4-11 cells assessed as accumulation at G2/M phase at 1.25 nM after 24 hrs by propidium iodide/RNase staining-based FACS analysis (reference value: 18.79%). It counts as functional. (In general: A flow cytometer gives signals particle by particle.)
The subject of data set [2] is MM1.S. Kind of data set: Cell cycle arrest in human MM1S cells assessed as accumulation at G0/G1 phase at 1.25 nM after 24 hrs by propidium iodide/RNase staining-based FACS analysis (reference value: 49.22%). It counts as functional.
The test system of data set [3] is MM1.S. Kind of data set: Induction of apoptosis in human MM1S cells assessed as early apoptotic cells at 10 nM after 48 hrs by Annexin V-FITC/propidium iodide staining-based flow cytometric analysis (reference value: 0.38%). Format: functional.
Data set [4] has as its system MV4-11. Briefly: Antitumor activity against human MV4-11 cells xenografted in NOD/SCID mouse assessed as tumor growth inhibition at 10 mg/kg, iv administered every 2 days for 6 days and measured every 2 days post last dose by caliper method relative to control. It counts as functional. The settings on record: MV4-11, iv, read-out: TGI. Put shortly:
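Female NOD/SCID mice aged 5-6 weeks received 10^7 MV4-11 cells in 100 μL serum-free IMDM s.c. into the right flank. At 100-200 mm3 the mice were randomized, 6 per group. Dosing was i.v. at 10 mg/kg every 2 days, in saline with 2.5% DMSO and 10% cyclodextrin at pH 9. Tumours were measured by caliper every 2 days, with volume = length × width² × 0.5, and were weighed at sacrifice.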
(In general: A xenograft is tissue or cells of one species grown in another, often human tumour cells in immunodeficient mice.)

For data set [5], the system named is MM1.S. Briefly: Cell cycle arrest in human MM1S cells assessed as accumulation at G2/M phase at 10 nM after 24 hrs by propidium iodide/RNase staining-based FACS analysis (reference value: 26.29%). Format: functional.
The test system of data set [6] is MV4-11. Briefly: Induction of apoptosis in human MV4-11 cells assessed as early apoptotic cells at 320 nM after 48 hrs by Annexin V-FITC/propidium iodide staining-based flow cytometric analysis (reference value: 10.7%). It counts as functional.
Data set [7] concerns MV4-11. Kind of data set: Induction of apoptosis in human MV4-11 cells assessed as late apoptotic cells at 160 nM after 48 hrs by Annexin V-FITC/propidium iodide staining-based flow cytometric analysis (reference value: 5.03%). Format: functional.
Data set [8] in a line: Toxicity against NOD/SCID mouse xenografted with human MM1S cells assessed as effect on body weight at 10 mg/kg, iv administered every 2 days for 5 days. Format: organism-based. The settings on record: in vivo. In short, it runs like this: (§1)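 Female NOD/SCID mice, 5-6 weeks old, received 10^7 MM1S cells in 100 μL serum-free RPMI 1640 s.c. into the right flank. At 100-200 mm3 tumours they were randomised, 6 mice per group. Tumours were measured by caliper every 2 days. At the end, tumours were excised and weighed. Survivors are reported per group.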

The target in data set [9] is T1, Serine/threonine-protein kinase mTOR (Homo sapiens, UniProt P42345). Kind of data set: Inhibition of mTOR in human MV4-11 cells assessed as decrease in Akt phosphorylation at S473 residues at 0.01 to 10 uM after 24 hrs by Western blot analysis. It counts as cell-based. In short, it runs like this:
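Treatment of MV4-11 cells lasted 24 h at 0.01, 0.1, 1 and 10 μM. Lysis in RIPA buffer and BCA quantitation, then 30 μg protein by SDS-PAGE, PVDF transfer, 5% milk block, primary antibody overnight at 4 °C, HRP secondary 1 h and ECL detection. p-p70S6K (T389), p-4EBP1 (S65), p-Akt (S473) and p-ERK were probed.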
A general note: A western blot detects proteins with antibodies after separation by electrophoresis.

Data set [10] addresses Protein deacetylase HDAC6 (Homo sapiens) (UniProt Q9UBN7). Kind of data set: Inhibition of HDAC6 in human MV4-11 cells assessed as increase in alpha-tubulin acetylation after 6 hrs by Western blot analysis. Format: cell-based. In short, it runs like this: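 MV4-11 cells treated 6 h at 0.01, 0.1 or 1 μM. Whole-cell protein extracted in RIPA buffer and quantified by BCA. 30 μg protein run on SDS-PAGE and transferred to PVDF. Blocked 1 h in 5% milk, primary antibody overnight at 4 °C, HRP secondary 1 h, ECL detection. Acetyl-histone H3 and acetyl-α-tubulin probed, with GAPDH as loading control.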

Data set [11] concerns MM1.S. Briefly: Induction of apoptosis in human MM1S cells assessed as early apoptotic cells at 160 nM after 48 hrs by Annexin V-FITC/propidium iodide staining-based flow cytometric analysis (reference value: 0.38%). It counts as functional.
Data set [12] can be described thus: Toxicity against NOD/SCID mouse xenografted with human MM1S cells assessed as mouse survival at 20 mg/kg, iv administered every 2 days for 5 days. The settings on record: in vivo. It counts as organism-based. Put shortly:
as §1

The test system of data set [13] is MV4-11. Kind of data set: Cell cycle arrest in human MV4-11 cells assessed as accumulation at S phase at 2.5 nM after 24 hrs by propidium iodide/RNase staining-based FACS analysis (reference value: 36.42%). Format: functional.
Data set [14] has as its system MV4-11. Kind of data set: Cell cycle arrest in human MV4-11 cells assessed as accumulation at S phase at 1.25 nM after 24 hrs by propidium iodide/RNase staining-based FACS analysis (reference value: 36.42%). It counts as functional.
Another data set deals with Histone deacetylase 3 (Homo sapiens, UniProt O15379). Briefly: Inhibition of recombinant full length HDAC3 (unknown origin) using Ac-peptide-AMC as substrate preincubated for 15 mins followed by substrate addition and measured after 1 hr by fluorescence assay.
In data set [15] the target is T1, Serine/threonine-protein kinase mTOR. Briefly: Inhibition of human recombinant mTOR expressed in mammalian expression system assessed as residual activity at 1 uM. Put shortly:
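Radiometric kinase panel (99 kinases) run at 1 μM inhibitor in duplicate with [γ-33P]ATP, kinase-specific buffer and substrate at room temperature. The reaction was started with Mg/ATP and stopped with 0.5% phosphoric acid, then spotted on P30 filtermat, washed and scintillation counted. Results are expressed as % remaining activity versus DMSO control.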

In another data set the target is Histone deacetylase 11 (Homo sapiens, UniProt Q96DB2). Kind of data set: Inhibition of recombinant full length N-terminal GST-tagged human HDAC11 expressed in baculovirus expression system using Ac-peptide-AMC as substrate preincubated for 15 mins followed by substrate addition and measured after 1 hr by fluorescence assay.
A further data set concerns the target Histone deacetylase 2 (Homo sapiens, UniProt Q92769). Kind of data set: Inhibition of recombinant full length human HDAC2 expressed in baculovirus expression system using Ac-peptide-AMC as substrate preincubated for 15 mins followed by substrate addition and measured after 1 hr by fluorescence assay.
In data set [16] the test system is MM1.S. Briefly: Antiproliferative activity against human MM1S cells after 72 hrs by MTT assay. It counts as functional, cell-based.
The test system of another data set is OCI-AML-3. Briefly: Antiproliferative activity against human OCI-AML3 cells after 72 hrs by MTT assay. Format: functional, cell-based. The settings on record: OCI-AML-3, 72 h.
In data set [17] the test system is MV4-11. Briefly: Induction of apoptosis in human MV4-11 cells assessed as late apoptotic cells at 40 nM after 48 hrs by Annexin V-FITC/propidium iodide staining-based flow cytometric analysis (reference value: 5.03%). It counts as functional.
Another data set has as its system Raji. Kind of data set: Antiproliferative activity against human Raji cells after 72 hrs by MTT assay. It counts as functional, cell-based. In short, it runs like this: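 Log-phase cells were plated at 10000-15000 per well and exposed to serial concentrations after 24 h for 72 h. Read-out was MTT for 1-3 h, then 20% SDS overnight and absorbance at 570 nm. IC50 was calculated from growth versus untreated control, as mean ± SEM of at least three independent experiments.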

For data set [18], the target named is Protein deacetylase HDAC6 (Homo sapiens, UniProt Q9UBN7). Briefly: Inhibition of recombinant full length HDAC6 (unknown origin) using Ac-peptide-AMC as substrate preincubated for 15 mins followed by substrate addition and measured after 1 hr by fluorescence assay.
Sequence of Protein deacetylase HDAC6 (Q9UBN7 whole entry): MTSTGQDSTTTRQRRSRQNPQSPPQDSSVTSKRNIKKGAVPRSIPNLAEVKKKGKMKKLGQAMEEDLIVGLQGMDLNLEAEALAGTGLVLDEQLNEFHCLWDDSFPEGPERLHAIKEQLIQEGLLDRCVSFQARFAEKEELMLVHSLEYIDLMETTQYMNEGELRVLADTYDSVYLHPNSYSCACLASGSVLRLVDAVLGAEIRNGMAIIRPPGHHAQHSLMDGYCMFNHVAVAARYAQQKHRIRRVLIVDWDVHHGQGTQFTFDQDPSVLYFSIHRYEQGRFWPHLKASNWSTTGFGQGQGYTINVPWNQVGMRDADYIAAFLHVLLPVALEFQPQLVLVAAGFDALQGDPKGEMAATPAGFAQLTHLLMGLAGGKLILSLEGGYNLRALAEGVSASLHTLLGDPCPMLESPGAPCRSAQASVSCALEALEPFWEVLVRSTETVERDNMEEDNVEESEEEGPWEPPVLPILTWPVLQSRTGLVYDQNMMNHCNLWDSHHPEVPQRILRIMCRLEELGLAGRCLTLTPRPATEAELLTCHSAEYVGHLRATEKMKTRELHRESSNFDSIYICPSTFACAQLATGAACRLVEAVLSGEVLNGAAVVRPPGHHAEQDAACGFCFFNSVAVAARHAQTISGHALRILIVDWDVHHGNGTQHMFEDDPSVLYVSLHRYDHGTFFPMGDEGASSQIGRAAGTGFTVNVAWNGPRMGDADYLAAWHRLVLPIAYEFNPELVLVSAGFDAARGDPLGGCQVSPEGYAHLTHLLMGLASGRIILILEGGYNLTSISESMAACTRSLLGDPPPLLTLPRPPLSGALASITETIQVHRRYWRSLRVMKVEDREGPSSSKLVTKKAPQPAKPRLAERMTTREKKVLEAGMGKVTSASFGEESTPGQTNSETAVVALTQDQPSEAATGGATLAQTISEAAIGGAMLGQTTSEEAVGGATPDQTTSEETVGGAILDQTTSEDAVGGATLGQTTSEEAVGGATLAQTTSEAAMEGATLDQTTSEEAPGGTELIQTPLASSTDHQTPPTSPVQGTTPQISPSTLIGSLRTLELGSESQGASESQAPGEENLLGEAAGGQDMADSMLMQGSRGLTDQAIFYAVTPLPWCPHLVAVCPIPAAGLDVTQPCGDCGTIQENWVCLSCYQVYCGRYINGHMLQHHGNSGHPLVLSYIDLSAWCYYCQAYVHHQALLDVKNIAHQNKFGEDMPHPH

Sequence of Histone deacetylase 3 (O15379 whole entry): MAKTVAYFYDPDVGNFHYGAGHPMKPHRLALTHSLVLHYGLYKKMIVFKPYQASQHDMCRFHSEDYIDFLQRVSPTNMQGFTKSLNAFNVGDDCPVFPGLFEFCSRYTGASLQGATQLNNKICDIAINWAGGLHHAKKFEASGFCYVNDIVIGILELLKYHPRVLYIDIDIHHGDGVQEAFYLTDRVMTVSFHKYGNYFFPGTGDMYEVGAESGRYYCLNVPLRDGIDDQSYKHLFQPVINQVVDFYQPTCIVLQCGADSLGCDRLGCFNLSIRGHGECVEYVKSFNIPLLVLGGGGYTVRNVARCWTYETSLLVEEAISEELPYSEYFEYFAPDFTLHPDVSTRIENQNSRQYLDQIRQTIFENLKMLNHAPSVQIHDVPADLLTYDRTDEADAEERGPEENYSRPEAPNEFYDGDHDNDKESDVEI
Sequence of Histone deacetylase 11 (Q96DB2 whole entry): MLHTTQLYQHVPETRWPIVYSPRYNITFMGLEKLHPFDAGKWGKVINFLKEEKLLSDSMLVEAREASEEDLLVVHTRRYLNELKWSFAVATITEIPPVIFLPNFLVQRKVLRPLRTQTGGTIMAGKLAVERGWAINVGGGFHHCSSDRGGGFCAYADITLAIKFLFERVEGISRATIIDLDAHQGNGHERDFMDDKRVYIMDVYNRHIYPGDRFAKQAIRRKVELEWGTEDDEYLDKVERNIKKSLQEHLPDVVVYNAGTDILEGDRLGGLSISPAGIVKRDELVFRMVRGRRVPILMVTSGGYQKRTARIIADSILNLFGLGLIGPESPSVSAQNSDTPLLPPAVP
Sequence of Histone deacetylase 2 (Q92769 whole entry): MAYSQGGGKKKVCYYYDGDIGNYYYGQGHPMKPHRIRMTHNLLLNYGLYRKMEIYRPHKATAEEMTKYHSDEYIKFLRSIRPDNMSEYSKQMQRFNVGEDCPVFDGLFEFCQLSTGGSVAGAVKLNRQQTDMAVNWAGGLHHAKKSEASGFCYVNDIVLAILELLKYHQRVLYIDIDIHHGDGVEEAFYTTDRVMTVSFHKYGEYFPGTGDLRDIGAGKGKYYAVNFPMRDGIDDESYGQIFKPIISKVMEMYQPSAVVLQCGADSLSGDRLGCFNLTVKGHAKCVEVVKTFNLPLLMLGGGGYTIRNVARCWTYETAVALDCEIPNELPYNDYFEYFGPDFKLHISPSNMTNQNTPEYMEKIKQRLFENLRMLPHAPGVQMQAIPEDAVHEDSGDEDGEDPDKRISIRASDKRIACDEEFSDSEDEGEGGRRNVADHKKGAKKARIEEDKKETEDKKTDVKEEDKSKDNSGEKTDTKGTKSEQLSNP
Sequence of Protein deacetylase HDAC6 (Homo sapiens) (Q9UBN7 whole entry): as the sequence (Q9UBN7 whole entry) above

By pIC50 is commonly meant the IC50 on a negative log10 scale, so that one unit is a factor of ten. Take `C[C@@H]1CN(C(=O)Nc2ccc(-c3nc(N4CCOCC4)c4cnn(CCCCCCC(=O)NO)c4n3)cc2)CCO1`: the Activity was 18.99% in the data set with MV4-11 [1]; 53.85% in the data set with MM1.S [2]; 3.09% in the data set on MM1.S [3]; 20.43% with MM1.S [5]; 27.5% in the data set on MV4-11 [6]; 61.9% in the data set with MV4-11 [7]. Also, the Activity result was “Non-Toxic” in data set [8]; 19.6% in the data set on MM1.S [11]; “Non-Toxic” in [12]; 33.77% with MV4-11 [13]; 34.16% in the data set with MV4-11 [14]; 57.6% with MV4-11 [17]. The inhibition in vivo at 10 mg/kg with MV4-11 [4] came out at 53.1%. Moreover, the inhibition entry in [9] and in data set [15] was “Active” each time. Moreover, the inhibition entry in [10] was “Dose-dependent effect”. In addition, the pIC50 at Histone deacetylase 3 was 8.83; at Histone deacetylase 11 it was < 6.00; on Histone deacetylase 2, 9.21; in the data set with MM1.S [16], 8.14; in the data set with OCI-AML-3, 8.00; in the data set on Raji, 8.72. The negative-log IC50 (pIC50) in data set [18] was 8.74.
